Results of several laboratories.
Compare with care: the assays were run in different laboratories.
Target: Serine/threonine-protein kinase 32A (STK32A, Homo sapiens, UniProt Q8WU08)

`Cn1c2c(Cl)c(Cl)ccc2c2cc(N)[nH]c(=O)c21` has a ΔTm of -0.3 °C (thermal stability, DSF; 10 µM).
`COc1cc(Cl)c(C(=O)N[C@@H](CN[C@H]2CC[C@@H](N)CC2)Cc2ccc(C#N)cc2)cc1-c1ccc(CN[C@H](C)c2ccc(C)cc2)o1` has a remaining activity of 97% (enzyme activity, inhibitor; 1 µM).
The remaining signal of `Nc1ncnc2occ(-c3ccc(NC(=O)Nc4cc(C(F)(F)F)ccc4F)cc3)c12` is reported as 3.2% (cell-free assay; 20 µM).
For `Cc1ccc(C(=O)Nc2ccc(CN3CCN(C)CC3)c(C(F)(F)F)c2)cc1C#Cc1cnc2cccnn12`, the remaining signal was 90% (cell-free assay; 23.5 nM).
`CN(C)c1nccc(-c2cnc3ncccn23)n1` gave a remaining binding of 47% (binding; 1 µM).
For `Cn1c2c(c3ccc(Cl)c(Cl)c31)C(C#N)C1(CCCCC1)NC2=O` (racemic), the ΔTm was 0.2 °C (thermal stability, DSF; 10 µM).
With `O=C(NC[C@@H]1[C@H]2CN(C(=O)OCc3cc(C(F)(F)F)cc(C(F)(F)F)c3)C[C@@H]12)c1ccc2[nH]nnc2c1` the remaining binding was 72% (cell-free assay, competition with immobilised ligand; 1 µM).
`CN1CCC2(CC1)NC(=O)c1c(c3ccc(Cl)c(Cl)c3n1C)C2C#N` (racemic) gave a ΔTm of -0.4 °C (thermal stability, DSF; 10 µM).
With `Cc1c(C(=O)O)cc(-c2ccc(C3CCNCC3)cc2)c2ccc(-c3ccc(C(F)(F)F)cc3)cc12` the remaining binding was 89% (binding, competition with immobilised ligand; 1 µM).
For `CN1CC(Oc2cnc(C#N)cc2-c2ccn3nc(NC(=O)C4CC4)cc3c2)C1`, the inhibition was 3% (enzyme activity, inhibitor; 1 µM).
